Screening data as filed in PubChem BioAssay.
Arr AP2 block: inhibitors of beta-arrestin/AP2 binding, primary screen, biochemical, GPCR trafficking, flow cytometry. FITC-arrestin peptide / GST-AP2 beads; AP2 beta2 appendage carries R879A mutation. inhibition, % at 10 µM. 340,000 compounds, 0.31% hits;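 active means inhibition above a set limit, near 3 SD of compounds lacking own fluorescence, cut at about 54% in these data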
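Measured by: flow cytometry, FL1 (488/535 nm); Material: AP2 appendage R879A on GSH beads; Evaluation: percent response; Timing: pre-incubation 12 min, peptide binding 1 h, room temperature; Also added: 50 nM FITC-arrestin peptide; Medium: PBS with 0.05% Tween 20 and 0.1% BSA.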
FAS TE block: FAS thioesterase domain inhibitors, primary screen, biochemical, fluorescence intensity, uHTS; Fatty acid synthase (Homo sapiens), P49327; recombinant FAS-TE, OMFH fluorogenic substrate, fluorescence endpoint; inhibition, % at 15 µM; 360,000 compounds, 0.67% hits; AID 602261, 2012;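 active means compounds whose normalised, plate-corrected inhibition of enzyme fluorescence in the single-dose primary screen is 50% or more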
ADAM10 inh: human ADAM10 inhibitors, primary screen, biochemical, QFRET, HTS; Disintegrin and metalloproteinase domain-containing protein 10 (Homo sapiens), O14672; recombinant ADAM10, EDANS/DABCYL FRET peptide cleavage, 3 h; inhibition, % at 7 µM; 370,000 compounds, 0.62% hits;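 active means inhibition above a per-campaign cutoff equal to the mean of compounds falling between control-based bounds plus 3 SD, cut at about 20% in these data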
ADAM17 inh: ADAM17 inhibitors, primary screen, biochemical, QFRET; Disintegrin and metalloproteinase domain-containing protein 17 (Homo sapiens), P78536; recombinant ADAM17, EDANS/DABCYL FRET peptide cleavage; inhibition, % at 6.95 µM; 370,000 compounds, 0.83% hits; AID 720648, 2013;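 active means inhibition above the mean of compounds lying between control limits plus 3 SD, set per campaign, cut at about 8.5% in these data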
CaV13 ICDI inh: Primary screen for inhibitors of IQ motif and Ca2+-dependent inactivation inhibitor domain binding in CACNA1D, Förster resonance energy transfer in living cells, …; HEK cells, CFP/YFP FRET ICDI-IQ, plate reader, 10 min; percent FRET-ratio fall versus neutral wells; inhibition, % at 12.3 µM; 340,000 compounds, 0.098% hits; AID 743397;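 active means mean replicate inhibition of at least 30% and at least 1% of replicates passing that level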
NRP1-CendR mod: modulators of CendR peptide binding to NRP-1, primary screen, biochemical, fluorescence polarization, uHTS; inhibition, % at 25 µM; FAM-RPARPAR peptide binding to NRP-1; Neuropilin-1 (Homo sapiens), O14786; 360,000 compounds, 0.85% hits;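 active means inhibition or corrected inhibition above about 18%, plus a signal ratio from 0.5 to 1.5, limit read from the data, passing the limit was not always enough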
Target sequence (O14786 whole entry, looked up): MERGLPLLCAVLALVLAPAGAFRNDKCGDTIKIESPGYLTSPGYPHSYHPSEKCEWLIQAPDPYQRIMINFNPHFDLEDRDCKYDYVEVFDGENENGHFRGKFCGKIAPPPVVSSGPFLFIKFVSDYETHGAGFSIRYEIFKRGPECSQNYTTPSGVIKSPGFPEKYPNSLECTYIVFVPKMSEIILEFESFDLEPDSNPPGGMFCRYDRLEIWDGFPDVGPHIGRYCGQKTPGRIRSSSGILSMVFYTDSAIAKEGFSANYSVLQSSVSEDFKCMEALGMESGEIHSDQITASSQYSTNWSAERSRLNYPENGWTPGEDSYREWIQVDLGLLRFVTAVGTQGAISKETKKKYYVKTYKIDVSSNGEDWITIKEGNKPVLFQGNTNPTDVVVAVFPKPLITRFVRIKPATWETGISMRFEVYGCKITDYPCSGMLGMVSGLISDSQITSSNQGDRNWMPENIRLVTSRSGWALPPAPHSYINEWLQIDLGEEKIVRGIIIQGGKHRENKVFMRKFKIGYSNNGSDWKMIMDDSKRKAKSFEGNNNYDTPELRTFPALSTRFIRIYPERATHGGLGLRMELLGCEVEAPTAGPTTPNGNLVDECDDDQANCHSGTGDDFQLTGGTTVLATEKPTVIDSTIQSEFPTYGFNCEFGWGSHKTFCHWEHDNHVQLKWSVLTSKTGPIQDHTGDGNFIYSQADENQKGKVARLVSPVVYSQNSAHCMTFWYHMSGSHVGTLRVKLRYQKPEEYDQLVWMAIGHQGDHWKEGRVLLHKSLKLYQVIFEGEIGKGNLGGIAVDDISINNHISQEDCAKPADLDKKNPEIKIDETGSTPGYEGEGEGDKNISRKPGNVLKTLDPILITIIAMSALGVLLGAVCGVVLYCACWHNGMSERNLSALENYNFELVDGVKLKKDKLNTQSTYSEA
FAS-TE inh conf: FAS thioesterase domain inhibitors, confirmation, biochemical, fluorescence intensity, single concentration. AID 624325, 2012. shares compounds with FAS TE block. recombinant FAS-TE, OMFH fluorogenic substrate. 2,300 compounds, 45% hits. inhibition, % at 15 µM;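 active means compounds inhibiting the enzyme by at least 50% at 15 µM in any one of the replicates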
Hits are given with their value; - = inactive; . = no result shown. The list is not random: actives were taken first. Their share in the collection is about 2.9%.

SMILES	Arr AP2 block	FAS TE block	ADAM10 inh	ADAM17 inh	CaV13 ICDI inh	NRP1-CendR mod	FAS-TE inh conf
CCc1ccc(OCC(=O)N2c3ccccc3CCc3ccccc32)cc1	-	52	-	-	-	-	-
O=C(CN(C(=O)c1ccccc1Cl)C1CCCCC1)Nc1ccc(Cl)c([N+](=O)[O-])c1	-	62	-	-	.	-	-
CC(C)Cn1c(N)c(C(=O)COC(=O)c2ccccc2C(=O)c2ccccc2)c(=O)n(C)c1=O	-	-	-	-	-	-	.
CC(=O)OCc1ccc(C2=CC(=O)CC(C)(C)C2=O)cc1	.	-	-	-	-	-	.
CC(NC(=O)Cn1cc([N+](=O)[O-])cn1)c1ccc(C(C)(C)C)cc1 (centres undefined)	-	76	-	-	-	-	55
Cc1ccc(CN2C(=O)C(Cc3ccccc3)Nc3ncnc(N4CCN(c5ccccc5)CC4)c32)cc1 (centres undefined)	-	62	-	-	-	-	-
O=C(O)c1ccc(N/N=C/c2ccc(-c3cc(Cl)ccc3Cl)o2)cc1	-	81	-	-	-	-	84
Cc1ccc(CNC(=O)C2CCC(=O)N2Cc2ccc(F)cc2)cc1 (centres undefined)	-	-	-	-	-	-	.
COc1ccc(OC)c(NC(=O)C2(C)CCN2Cc2ccccc2Cl)c1 (centres undefined)	.	-	-	-	-	-	.
COc1ccc(N2C(=O)NC3CC2(C)Oc2ccc(Br)cc23)cc1OC (centres undefined)	-	59	-	-	-	-	74
Cc1ccc(S(=O)(=O)Oc2ccc(/C=C(/NC(=O)c3ccccc3)C(=O)Nc3ccccc3)cc2)cc1	-	55	-	-	.	-	-
Cc1ccc([N+](=O)[O-])cc1NC(=O)CCSc1ccc(Cl)cc1	-	66	-	-	.	-	62
O=c1[nH][nH]c2c1[C@H](CCc1cccc(Cl)c1)O[C@H](CCc1ccccc1)C2	.	-	-	-	-	-	.
N#CCSc1ccc(S(=O)(=O)N2CCOCC2)cn1	-	-	-	-	-	-	.
COc1cc(/C=N/NC(=O)C(Cc2c[nH]c3ccccc23)NC(=O)OCc2ccccc2)cc([N+](=O)[O-])c1O (centres undefined)	-	75	41	9.1	-	-	75
COc1cccc(NC(=O)CN(C)C(=O)c2cccnc2Nc2cccc(C(F)(F)F)c2)c1	-	-	.	.	.	-	.
Cc1ccc(CS(=O)(=O)c2ncc(Cl)c(C(=O)Nc3ccc(OC(F)F)cc3)n2)cc1	-	52	-	-	-	-	-
COc1cc(C(=O)Oc2ccccc2/C=N/NC(=O)c2ccc(Cl)cc2)cc(OC)c1OC	-	54	-	-	-	-	-
COc1ccccc1N1CCN(c2ccc3c(c2)S(=O)(=O)c2cccc(C(=O)NCc4ccc(F)cc4)c2C3=O)CC1	.	50.6	-	-	-	-	-
O=C(Nc1cccc(S(=O)(=O)N2CCCCC2)c1)c1ccc(S(=O)(=O)C(F)F)cc1	-	59	-	-	-	-	-
NS(=O)(=O)c1ccc(CNC(=O)C2(c3ccc(Cl)cc3)CC2)cc1	-	-	-	-	-	-	.
O=[N+]([O-])c1c(Nc2ccc(O)cc2)cc(Cl)c2nonc12	-	60	-	-	-	26	44
COc1ccc(-c2cnnn2-c2ccc(NC(=O)c3ccc(S(=O)(=O)N4CCCCC4)cc3)cc2)cc1	-	58	-	-	-	-	-
CC(OC(=O)c1ccccn1)C(=O)Nc1ccc2c(c1)OCCO2 (centres undefined)	-	-	-	-	-	-	.
O=C(O)c1ccc(N/N=C/c2ccc(-c3cccc(Cl)c3)o2)cc1	-	-	-	-	-	-	.
SMILES	Arr AP2 block	FAS TE block	ADAM10 inh	ADAM17 inh	CaV13 ICDI inh	NRP1-CendR mod	FAS-TE inh conf
Cc1ccc2c(c1)C(=O)C(=O)N2Cc1ccccc1	-	-	-	-	-	-	.
N#C/C(=C\c1c(N2CCN(c3ccccc3)CC2)nc2ccccn2c1=O)S(=O)(=O)c1ccccc1	-	71	-	-	-	-	-
O=C(NCc1cccs1)c1ccc2sc(COCCO)nc2c1	.	-	-	-	-	-	.
CC(=O)N(C1=C(Cl)C(=O)c2ccccc2C1=O)C1CCCCC1	-	80	-	-	-	-	71
O=C(CCNC(=O)c1ccc([N+](=O)[O-])cc1)NCCc1ccc(Cl)cc1	-	62	-	-	-	-	70
CCc1ccc(NC(=O)COc2ccc(F)cc2C(=O)c2cnn(-c3ccccc3)c2)cc1	-	52.9	-	-	-	-	-
CC1=CC2(C(Cc3ccccc3)N(CC3CC3)C(=NC(=O)c3ccccc3)N2C(=O)OCc2ccccc2)n2c(=O)n(-c3ccccc3)c(=O)n2C1 (centres undefined)	.	.	-	-	.	.	.
Cc1ccccc1C(=O)Nc1nc2c(C)csc2c(=O)s1	-	51	-	-	-	-	-
Cc1ccc([N+](=O)[O-])cc1NC(=O)c1ccc(C(C)(C)C)cc1	-	68	-	-	-	-	72
CCOc1ccccc1NC(=O)c1nc(S(=O)(=O)Cc2cccc(C)c2)ncc1Cl	-	58	-	-	-	-	48
O=C(OCC(=O)N1CCN(c2ccccc2)CC1)c1cccc([N+](=O)[O-])c1	-	54	-	-	-	-	57
CN(CCOc1ccccc1)CC(=O)Nc1ccc([N+](=O)[O-])cc1Cl	-	60	-	-	-	-	39
CC(=O)N1CCc2c(sc(NC(=O)Cc3ccc(F)cc3)c2C#N)C1	-	-	-	-	-	-	.
